Results as given in ChEMBL document CHEMBL1125483, “Novel inhibitors of prolyl 4-hydroxylase. 3. Inhibition by the substrate analogue N-oxaloglycine and its derivatives” (J Med Chem, 1992).
pIC50, pKi: −log10 of the molar value.

Legend:
[1] = target: Prolyl 4-hydroxylase subunit alpha-1 (Rattus norvegicus) (UniProt P54001); assay: Compound was evaluated for the inhibition of prolyl 4-hydroxylase at 50 ug/mL
[2] = target: T1, Prolyl 4-hydroxylase subunit alpha-1 (Rattus norvegicus, UniProt P54001); assay: (§1) Compound was evaluated for the inhibition of prolyl 4-hydroxylase
T1 sequence (P54001 whole entry): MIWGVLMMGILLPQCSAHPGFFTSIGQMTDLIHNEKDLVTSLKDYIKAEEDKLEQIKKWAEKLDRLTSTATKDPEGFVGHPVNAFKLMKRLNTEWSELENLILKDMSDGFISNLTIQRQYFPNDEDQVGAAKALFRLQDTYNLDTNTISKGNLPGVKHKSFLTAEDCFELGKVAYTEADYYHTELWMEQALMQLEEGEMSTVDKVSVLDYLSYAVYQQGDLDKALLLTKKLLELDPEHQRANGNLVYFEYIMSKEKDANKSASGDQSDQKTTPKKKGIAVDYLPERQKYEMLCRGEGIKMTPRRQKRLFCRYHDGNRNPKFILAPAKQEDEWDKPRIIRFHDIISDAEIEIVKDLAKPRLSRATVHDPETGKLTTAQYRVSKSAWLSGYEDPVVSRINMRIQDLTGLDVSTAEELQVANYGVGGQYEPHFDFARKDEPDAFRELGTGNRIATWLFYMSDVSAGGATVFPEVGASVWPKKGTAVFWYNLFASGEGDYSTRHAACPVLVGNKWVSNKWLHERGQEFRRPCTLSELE
Summary of the method: (§2)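 Prolyl 4-hydroxylase activity was measured with an indirect assay that follows the conversion of labelled 2-ketoglutarate cosubstrate into labelled succinate. Each point was run in duplicate. IC50 was obtained by interpolation from six-point dose-response curves.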

[3] = target: T1, Prolyl 4-hydroxylase subunit alpha-1; assay: Compound was evaluated for the inhibition of prolyl 4-hydroxylase
[4] = target: Prolyl 4-hydroxylase subunit alpha-1 (Rattus norvegicus) (UniProt P54001); assay: as §1; conditions: concentration not given here; summary of the method: as §2
[5] = target: T1, Prolyl 4-hydroxylase subunit alpha-1; assay: Inhibitory activity against prolyl 4-hydroxylase
Summary of the method: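 Indirect radiometric assay: conversion of labelled cofactor 2-ketoglutarate into labelled succinate measured. Each point in duplicate; IC50 interpolated from six-point dose-response curves.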

[6] = target: Prolyl 4-hydroxylase subunit alpha-1 (Rattus norvegicus) (UniProt P54001); assay: Compound was evaluated for the inhibition of prolyl 4-hydroxylase at 100 ug/mL
[7] = target: Prolyl 4-hydroxylase subunit alpha-1 (Rattus norvegicus) (UniProt P54001); assay: Compound was evaluated for the inhibition of prolyl 4-hydroxylase at 100 ug/mL

Sequence of Prolyl 4-hydroxylase subunit alpha-1 (Rattus norvegicus) (P54001 whole entry): as above

In the case of `O=C(CNC(=O)C(=O)O)NS(=O)(=O)c1ccccc1`, the inhibition [1] was 34%.

Work on `CS(=O)(=O)NC(=O)CNC(=O)C(=O)O` yielded a pIC50 [2] of 3.38.

`O=C(O)C(=O)N1CCCC1C(=O)O` (stereo not drawn) showed an inhibition [1] of 10%.

`C[C@@H](NC(=O)C(=O)O)C(=O)O` gave a pIC50 [3] of 3.21.

In the case of `O=C(O)CCNC(=O)C(=O)O`, the inhibition [4] was 24%.

`O=C(O)C(=O)NC(Cc1ccccc1)C(=O)O` (stereo not drawn) was tested, and the inhibition [1] was 18%.

Compound `O=C(O)c1ccc(C(=O)O)nc1` [PYRIDINE-2,5-DICARBOXYLIC ACID] has a pKi [5] of 6.10 and a pIC50 [2] of 5.29.

Work on `O=C(O)C(=O)Nc1ccc(C(=O)O)cc1` yielded an inhibition [6] of 9%.

With `C[C@H](NC(=O)C(=O)O)C(=O)O` the pIC50 [2] was 4.42.

With `CC(C)(NC(=O)C(=O)O)C(=O)O` the inhibition [1] was 26%.

For `CCOc1ccc(NC(=O)CNC(=O)C(=O)O)cc1`, the inhibition [1] was 16%.

Work on `CC(NC(=O)C(=O)O)C(=O)O` (stereo not drawn) yielded a pIC50 [2] of 4.04.

Work on `CN(CC(=O)O)C(=O)C(=O)O` yielded an inhibition [1] of 10%.

Compound `CSCCC(NC(=O)C(=O)O)C(=O)O` (stereo not drawn) has an inhibition [7] of 9%.

`O=C(O)CNC(=O)C(=O)O` [N-OXALYLGLYCINE] showed a pIC50 [2] of 5.54 and a pKi [2] of 6.27.

`CC(C)CC(NC(=O)C(=O)O)C(=O)O` (stereo not drawn) was tested, and the inhibition [1] was 16%.
